From ChEMBL document CHEMBL1124891, “Azulene derivatives: new non-prostanoid thromboxane A2 receptor antagonists” (J Med Chem, 1990) come the findings set out here.

Holding throughout (type): functional
The species named for test [1] is Oryctolagus cuniculus. In words: Tested for the concentration that cause 50% inhibition of the maximum aggregation with rabbit platelet-rich plasma induced by 2.5 x 10 E -6 M of U-46619. Put shortly:
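Rabbit blood drawn from carotid artery into 3.18% trisodium citrate (1/10 volume). PRP from 300 g spin for 15 min; PPP from 1000g spin for 20 min, used as 100% transmission reference. PRP warmed 2 min at 37 °C, compound or vehicle added, 2 min later 2.5×10^-6 M U-46619. Turbidimetric (Born) aggregometry; IC50 as 50% inhibition of maximum aggregation.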

The species entered for test [2] is Oryctolagus cuniculus. In words: Tested for the concentration that causes 50% relaxation when contraction in rabbit aorta was induced by 3 x 10 E -8 M of U-46619. The gist of the method:
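Rabbit thoracic aorta strips held at 37 °C in oxygenated (95% O2/5% CO2) bicarbonate salt solution with dextrose, resting tension 1.5 g, equilibrated 1 h. Isometric tension recorded via force transducer. Once contraction to 3×10^-8 M U-46619 plateaued, compound added cumulatively. Concentration giving 50% relaxation of maximal U-46619-induced tension change obtained by regression of concentration–relaxation curve.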

Test [3] can be described thus: Selectivity index is the […] between the IC50 values in the aggregation and contraction assays. Put shortly: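 Index for τ-receptor computed as […] between IC50 in rabbit PRP aggregation (2.5×10^-6 M U-46619) and IC50 for relaxing rabbit aorta contracted by 3×10^-8 M U-46619.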

Molecules are shown by their SMILES.

Regarding `CC(C)c1ccc2c(CCCCNS(=O)(=O)c3ccccc3)cc(C(=O)O)c-2cc1`, the 50% inhibitory concentration (IC50) (commonly the midpoint of a concentration-inhibition curve) in test [1] was over 100 µM; in test [2] it was 1.6 µM. For the same molecule, the Selectivity index in test [3] was over 63.

With `COc1ccc(S(=O)(=O)NCCCCc2cc(C(=O)O)c3ccc(C(C)C)ccc2-3)cc1`, the IC50 in test [1] was over 100 µM; in test [2], 0.43 µM. For the same molecule, in test [3], the Selectivity index was over 233.

Consider `O=C(O)COc1ccc(CCNS(=O)(=O)c2ccccc2)cc1` [SULOTROBAN], for which the IC50 in test [1] was found to be 7.1 µM; in test [2] it was 1.3 µM. Further, the Selectivity index in test [3] came to 5.

For `CC(C)c1ccc2c(CCCNS(=O)(=O)c3ccccc3)cc(C(=O)O)c-2cc1`, the figures for the IC50 in test [1] and in test [2] were over 100 µM and 14 µM, respectively. The Selectivity index in test [3] was over 7.

For the molecule `CC(C)c1ccc2c(CCCCNS(=O)(=O)c3ccccc3)cc(S(=O)(=O)O)c-2cc1`, the IC50 in test [1] is over 100 µM; in test [2], 1.1 µM. Also, the Selectivity index in test [3] is over 91.

Regarding `CC(C)c1ccc2c(CCCCNS(=O)(=O)c3ccccc3)cc(CC(=O)O)c-2cc1`, the values for the IC50 in test [1] and in test [2] were over 100 µM and 3 µM, respectively. In addition, the Selectivity index in test [3] is over 33.

On to `CC(C)c1ccc2c(CCCCNS(=O)(=O)c3ccc(Cl)cc3)cc(C(=O)O)c-2cc1`, for which the IC50 in test [1] is over 100 µM; in test [2], 0.15 µM. The same molecule displayed a Selectivity index in test [3] of over 667.

In the case of `COc1ccc(S(=O)(=O)NCCCCc2cc(S(=O)(=O)O)c3ccc(C(C)C)ccc2-3)cc1`, the IC50 in test [1] stood at 64 µM; in test [2], 0.097 µM. The Selectivity index in test [3] came out at 660.

For `CC(C)c1ccc2c(CCCCNS(=O)(=O)c3ccc(Cl)cc3)cc(S(=O)(=O)O)c-2cc1`, the IC50 in test [1] came out at 8.7 µM; in test [2] it was 0.023 µM. Further, the Selectivity index in test [3] came out at 378.

In the case of `CC(C)c1ccc2c(CCCCCNS(=O)(=O)c3ccccc3)cc(C(=O)O)c-2cc1`, the values for the IC50 in test [1] and in test [2] were over 100 µM and 3.4 µM, respectively. Further, in test [3], the Selectivity index was over 29.

In the case of `CC(C)c1ccc2c(CCNS(=O)(=O)c3ccccc3)cc(C(=O)O)c-2cc1`, the IC50 in test [1] is over 100 µM; in test [2], 14 µM. In test [3], the Selectivity index was over 7.

With `CC(C)c1ccc2c(/C=C/C(=O)O)cc(CCCCNS(=O)(=O)c3ccccc3)c-2cc1`, the IC50 in test [1] was over 100 µM; in test [2], 16 µM. The same molecule had a Selectivity index in test [3] of over 6.
